Measured values from ChEMBL document CHEMBL4266041, “Hydroxybiphenylamide GroEL/ES Inhibitors Are Potent Antibacterials against Planktonic and Biofilm Forms of Staphylococcus aureus” (J Med Chem, 2018).
Calls of active or inactive are those of the source. The rule behind the calls is not given here.

Legend:
[1] = molecular target: T1, E. coli GroEL/ES (Escherichia coli, UniProt P0A6F5); assay: Inhibition of Escherichia coli GroEL expressed in Escherichia coli DH5alpha/Escherichia coli GroES expressed in Escherichia coli BL21 (DE3) assessed as reduction in GroEL/GroES-mediated denatured MDH refolding after 20 to 40 mins by spectrometric analysis
T1 sequence (P0A6F5 whole entry, looked up): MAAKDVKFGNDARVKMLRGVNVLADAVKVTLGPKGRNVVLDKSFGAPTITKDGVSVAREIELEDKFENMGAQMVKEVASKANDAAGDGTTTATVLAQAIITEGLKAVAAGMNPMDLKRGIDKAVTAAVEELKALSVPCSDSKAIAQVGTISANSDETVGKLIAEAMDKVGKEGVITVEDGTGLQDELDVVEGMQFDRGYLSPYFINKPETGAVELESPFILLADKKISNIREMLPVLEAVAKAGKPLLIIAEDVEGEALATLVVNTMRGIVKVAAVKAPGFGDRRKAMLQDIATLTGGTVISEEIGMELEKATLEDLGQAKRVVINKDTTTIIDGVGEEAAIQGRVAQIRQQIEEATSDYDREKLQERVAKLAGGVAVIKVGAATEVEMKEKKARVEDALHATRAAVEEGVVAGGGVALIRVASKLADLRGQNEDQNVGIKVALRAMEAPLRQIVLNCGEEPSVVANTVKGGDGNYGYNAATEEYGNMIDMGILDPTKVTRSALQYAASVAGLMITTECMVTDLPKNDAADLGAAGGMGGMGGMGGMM
Method in brief: (§1)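 Uses E. coli GroEL/ES with a denatured MDH or rhodanese reporter. GroEL first forms a binary complex with the denatured reporter. Refolding is started by adding ATP and GroES, then reporter enzyme activity is read. DMSO is the negative control. IC50 values from replicate curves are log-averaged after ROUT outlier screening.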

[2] = molecular target: T1, E. coli GroEL/ES; assay: Inhibition of Escherichia coli GroEL expressed in Escherichia coli DH5alpha/Escherichia coli GroES expressed in Escherichia coli BL21 (DE3) assessed as reduction in GroEL/GroES-mediated denatured rhodanese refolding after 45 mins by spectrometric analysis; method in brief: as §1
[3] = test system: Staphylococcus aureus; assay: Antibacterial activity against Staphylococcus aureus ATCC 25923 after 6 to 8 hrs by bacterial proliferation assay; type: functional, organism-based
[4] = molecular target: T2, Thiosulfate sulfurtransferase (Homo sapiens, UniProt Q16762); assay: Inhibition of refolded rhodanese (unknown origin) preincubated with Escherichia coli GroEL/GroES for 60 mins in absence of compound followed by compound addition by spectrometric analysis
T2 sequence (Q16762 whole entry): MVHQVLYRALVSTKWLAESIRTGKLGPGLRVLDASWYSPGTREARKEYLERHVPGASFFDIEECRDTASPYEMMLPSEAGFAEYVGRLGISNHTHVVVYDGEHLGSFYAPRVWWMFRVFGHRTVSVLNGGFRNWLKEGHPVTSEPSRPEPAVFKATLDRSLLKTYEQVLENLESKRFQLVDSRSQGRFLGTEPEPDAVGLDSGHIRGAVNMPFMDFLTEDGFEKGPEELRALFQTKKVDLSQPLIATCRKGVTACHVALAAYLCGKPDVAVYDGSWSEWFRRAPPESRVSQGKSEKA

[5] = Inhibition of refolded MDH (unknown origin) preincubated with Escherichia coli GroEL/GroES for 45 mins in absence of compound followed by compound addition and measured for 20 to 35 mins by spectrometric analysis
[6] = test system: Enterococcus faecium; assay: Antibacterial activity against Enterococcus faecium ATCC 19434 after 24 hrs by bacterial proliferation assay; type: functional, organism-based; settings: ATCC 19434, 24 h
[7] = test system: Staphylococcus aureus; assay: Antibacterial activity against methicillin-resistant Staphylococcus aureus ATCC BAA-44 after 6 to 8 hrs by bacterial proliferation assay; type: functional, organism-based
[8] = test system: Klebsiella pneumoniae; assay: Antibacterial activity against Klebsiella pneumoniae ATCC 13883 after 6 to 8 hrs by bacterial proliferation assay; type: functional, organism-based
Method in brief: (§2)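 Bacterial growth inhibition in liquid culture. The highest concentration tested was 100 µM. The mean was back-calculated from the average log value. Values above the top concentration were set 0.1 log unit higher.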

[9] = test system: Acinetobacter baumannii; assay: Antibacterial activity against Acinetobacter baumannii ATCC 19606 after 24 hrs by bacterial proliferation assay; type: functional, organism-based; settings: ATCC 19606 = CIP 70.34 = JCM 6841, 24 h; method in brief: as §2
[10] = test system: Pseudomonas aeruginosa; assay: Antibacterial activity against Pseudomonas aeruginosa ATCC 10145 after 24 hrs by bacterial proliferation assay; type: functional, organism-based; settings: ATCC 10145, 24 h; method in brief: as §2
[11] = test system: Enterobacter cloacae; assay: Antibacterial activity against Enterobacter cloacae subsp. cloacae ATCC 13047 after 24 hrs by bacterial proliferation assay; type: functional, organism-based; settings: subsp. cloacae ATCC 13047, 24 h; method in brief: as §2
[12] = Cytotoxicity against human THLE3 cells assessed as reduction in cell viability after 48 hrs by Alamar Blue reporter assay; settings: 48 h
[13] = test system: HEK293; assay: Cytotoxicity against HEK293 cells assessed as reduction in cell viability after 48 hrs by Alamar Blue reporter assay; settings: human, hek293, 48 h
[14] = test system: Staphylococcus aureus; assay: Ratio of EC50 for bactericidal activity against Staphylococcus aureus Rosenbach ATCC 25923 in biofilms to EC50 for planktonic growth of Staphylococcus aureus Rosenbach ATCC 25923; type: functional
[15] = test system: Staphylococcus aureus; assay: Antibiofilm activity against Staphylococcus aureus Rosenbach ATCC 25923 after 24 hrs by crystal-violet based UV-Vis spectroscopy; type: functional, organism-based; settings: Rosenbach ATCC 25923, 24 h
Method in brief: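 ATCC 25923 colony grown overnight in TSB at 37°C with shaking, precultured 1 h in TSB + 0.5% glucose, then diluted to OD600 0.01. Incubated stagnant at 37°C for 24 h with compound (100 µM–46 nM, 3-fold, DMSO), alongside bacteria-free baseline plates. Wells washed, crystal violet stained 15 min, developed in MeOH:AcOH:H2O, A595.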

[16] = test system: Staphylococcus aureus; assay: Bactericidal activity against Staphylococcus aureus Rosenbach ATCC 25923 in biofilms preincubated for 24 hrs followed by compound wash out and measured after 24 hrs; type: functional, organism-based
Method in brief: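 ATCC 25923 preculture (TSB + 0.5% glucose, OD600 0.01) grown stagnant 24 h at 37°C to form biofilm, without compound. Wells washed 3× with PBS, then fresh TSB added with compound (100 µM–46 nM, 3-fold, DMSO) for 24 h at 37°C. Washed again, then recovered in fresh TSB 24 h at 37°C.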

[17] = test system: Staphylococcus aureus; assay: Bactericidal activity against planktonic growth of Staphylococcus aureus Rosenbach ATCC 25923 preincubated for 24 hrs followed by compound wash out and measured after 24 hrs; type: functional, organism-based
[18] = molecular target: HSP60/HSP10 (Homo sapiens, UniProt P10809); assay: Inhibition of human N-terminal octa-His-tagged HSP60 expressed in Escherichia coli Rosetta(DE3) pLysS/human HSP10 expressed in Escherichia coli Rosetta(DE3) assessed as reduction in HSP60/HSP10-mediated denatured MDH refolding after 40 to 60 mins by spectrometric analysis
Chain of HSP60/HSP10 (P10809 whole entry): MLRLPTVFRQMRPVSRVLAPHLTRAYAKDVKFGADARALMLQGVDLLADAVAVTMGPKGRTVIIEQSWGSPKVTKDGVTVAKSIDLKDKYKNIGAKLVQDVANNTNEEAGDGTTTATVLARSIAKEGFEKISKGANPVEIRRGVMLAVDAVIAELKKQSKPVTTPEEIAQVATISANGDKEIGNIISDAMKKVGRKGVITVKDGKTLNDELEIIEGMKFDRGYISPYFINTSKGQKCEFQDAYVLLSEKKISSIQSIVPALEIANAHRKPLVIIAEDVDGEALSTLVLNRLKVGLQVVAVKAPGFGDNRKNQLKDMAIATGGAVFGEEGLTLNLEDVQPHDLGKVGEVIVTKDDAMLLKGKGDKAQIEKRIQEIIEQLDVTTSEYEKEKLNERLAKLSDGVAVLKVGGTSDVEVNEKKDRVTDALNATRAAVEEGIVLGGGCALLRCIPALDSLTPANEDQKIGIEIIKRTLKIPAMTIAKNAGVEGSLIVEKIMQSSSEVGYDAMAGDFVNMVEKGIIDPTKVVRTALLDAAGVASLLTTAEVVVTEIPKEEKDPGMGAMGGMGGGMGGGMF
Chain of HSP60/HSP10 (P61604 whole entry, further chain): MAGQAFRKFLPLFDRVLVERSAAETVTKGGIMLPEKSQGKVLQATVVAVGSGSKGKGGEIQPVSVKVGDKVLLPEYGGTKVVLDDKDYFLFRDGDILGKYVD
Method in brief: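 Human HSP60/10 refolding of denatured MDH, run the same way as the GroEL/ES-dMDH assay. A binary complex of chaperonin and denatured MDH is formed, and refolding is started with ATP and HSP10. MDH activity is the read-out. DMSO is the negative control. IC50 values from replicate curves are log-averaged after ROUT outlier screening.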

[19] = Therapeutic index, ratio of CC50 for human THLE3 cells to EC50 for methicillin-resistant Staphylococcus aureus ATCC BAA-44; type: toxicity; settings: read-out: Ratio CC50/EC50
Method in brief: (§3)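 Ratio of human-cell CC50 to MRSA (ATCC BAA-44) EC50. […] EC50 comes from inhibition of MRSA proliferation in liquid culture. Replicate values were log-transformed, screened for outliers (ROUT, Q 10%), then averaged and back-calculated. Values above 100 µM were entered as 126 µM.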

[20] = Therapeutic index, ratio of CC50 for HEK293 cells to EC50 for methicillin-resistant Staphylococcus aureus ATCC BAA-44; type: toxicity; settings: human, read-out: Ratio CC50/EC50; method in brief: as §3
[21] = test system: Staphylococcus aureus; assay: Antibacterial activity against methicillin-resistant Staphylococcus aureus ATCC BAA-44 precultured for 24 hrs passage with compound followed by subculture in presence of compound for 12 days serial passage; type: functional, organism-based
Method in brief: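 Cells from the first well with OD600 >0.2 were sub-cultured 24 h in a fresh compound dilution series. Serial passage ran for 12 days, with EC50 determined after each passage. Averages are from triplicate analyses.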

[22] = Staphylococcus aureus, ATCC BAA-44

| Compound | IC50 [1] [µM] | IC50 [2] [µM] | EC50 [3] [µM] | IC50 [4] [µM] | IC50 [5] [µM] | EC50 [6] [µM] | EC50 [7, 22] [µM] | EC50 [8] [µM] | EC50 [9] [µM] | EC50 [10] [µM] | EC50 [11] [µM] | CC50 [12] [µM] | CC50 [13] [µM] | Ratio EC50 [14] | EC50 [15] [µM] | EC50 [16] [µM] | EC50 [17] [µM] | IC50 [18] [µM] | also measured |
| --- | --- | --- | --- | --- | --- | --- | --- | --- | --- | --- | --- | --- | --- | --- | --- | --- | --- | --- | --- |
| O=C(Nc1ccc(Sc2nc3ccccc3s2)c(Cl)c1)c1cccc(Br)c1O | 9.5 | 3.8 | 0.45 | > 100 | > 63 | 24 | 0.71 | > 100 | 2.9 | > 100 | > 100 | 19 | 64 | 5 - 15 | 1 | 5.6 | 0.45 |  |  |
| CN[C@H](CC(C)C)C(=O)N[C@H]1C(=O)N[C@@H](CC(N)=O)C(=O)N[C@H]2C(=O)N[C@H]3C(=O)N[C@H](C(=O)N[C@H](C(=O)O)c4cc(O)cc(O)c4-c4cc3ccc4O)[C@H](O)c3ccc(c(Cl)c3)Oc3cc2cc(c3O[C@@H]2O[C@H](CO)[C@@H](O)[C@H](O)[C@H]2O[C@H]2C[C@](C)(N)[C@H](O)[C@H](C)O2)Oc2ccc(cc2Cl)[C@H]1O [VANCOMYCIN] | > 100 | > 100 | 0.67 | > 100 | > 63 | 0.6 | 0.52 | > 100 | > 100 | > 100 | > 100 | > 100 | > 100 |  | 0.54 | > 100 | 0.67 | > 100 |  |
| O=C(Nc1cccc(Cl)c1)c1cc(Br)cc(Br)c1O | 24 | 47 | 0.66 | > 100 | 27 | 73 | 1.1 | 95 | 46 | > 100 | 78 | 9.2 | 18 |  |  |  |  |  | selectivity ratio [19]: > 50; selectivity ratio [20]: > 50 |
| O=C(Nc1cccc(Cl)c1)c1cc(Br)ccc1O | > 100 | > 100 | 0.46 | > 100 | > 63 | > 100 | 0.53 | > 100 | > 100 | > 100 | > 100 | 4.1 | 15 | 5 - 15 | 0.44 | 6.9 | 0.46 | > 100 | Activity [21]: Active |
| O=C(Nc1ccccc1)c1cc(Br)cc(Br)c1O [METABROMSALAN] | 61 | > 100 | 1.2 | > 100 | 51 | > 100 | 2 | > 100 | > 100 | > 100 | > 100 | 25 | 34 |  |  |  |  |  | selectivity ratio [19]: > 50; selectivity ratio [20]: > 50 |
| O=C(Nc1ccc(Sc2nc3ccccc3s2)cc1)c1ccccc1O | 40 | 87 | 0.2 | > 100 | > 63 | 67 | 0.41 | > 100 | > 100 | > 100 | > 100 | 33 | 74 | 5 - 15 | 0.91 | 2 | 0.2 | > 100 |  |
| COc1c(Br)cc(Br)cc1C(=O)Nc1cccc(Cl)c1 | > 100 | > 100 | 46 | > 100 | > 63 | > 100 | > 100 | > 100 | > 100 | > 100 | > 100 | > 100 | > 100 |  |  |  |  | > 100 |  |
| O=C(Nc1ccc(Sc2nc3ccccc3s2)cc1)c1cc(Br)cc(Br)c1O | 2.7 | 1.3 | 0.44 | > 100 | 8.4 | 0.88 | 0.52 | > 100 | > 100 | > 100 | > 100 | 20 | 66 | 5 - 15 | 0.54 | 2.3 | 0.44 |  | selectivity ratio [19]: > 50; selectivity ratio [20]: > 50 |
| O=C(Nc1ccc(Oc2ccc(Cl)cc2)c(Cl)c1)c1cc(I)cc(I)c1O [RAFOXANIDE] | 4.3 | 2.2 | 0.32 | > 100 | 25 | 0.99 |  | > 100 | 31 | > 100 | 40 | 24 | > 100 |  |  |  |  | 2.8 | EC50 [7]: 0.34 µM |
| O=C(Nc1ccccc1)c1ccccc1O [SALICYLANILIDE] | > 100 | > 100 | 28 | > 100 | > 63 | > 100 | 51 | > 100 | > 100 | > 100 | > 100 | 68 | > 100 |  |  |  |  | > 100 |  |
| COc1c(Br)cccc1C(=O)Nc1ccc(Sc2nc3ccccc3s2)c(Cl)c1 | > 100 | > 100 | > 100 | > 100 | > 63 | > 100 | > 100 | > 100 | > 100 | > 100 | > 100 | > 100 | > 100 |  |  |  |  | > 100 |  |
